# Columns and labels:
# [1] = test system: RPMI-8226; assay: cells; format: cell-based
# [2] = test system: SR; assay: cells; format: cell-based
# [3] = test system: A549/ATCC; assay: cells; format: cell-based
# [4] = test system: EKVX; assay: NCI-60 SRB screen, Non-small cell lung cancer; format: cell-based, human
# [5] = test system: HOP-92; assay: cells; format: cell-based
# [6] = test system: NCI-H226; assay: cells; format: cell-based
# [7] = test system: NCI-H322M; assay: cells; format: cell-based
# [8] = test system: NCI-H522; assay: cells; format: cell-based
# [9] = test system: SW-620; assay: cells; format: cell-based
# [10] = test system: SF-268; assay: cells; format: cell-based
# [11] = test system: SF-295; assay: cells; format: cell-based
# [12] = test system: SF-539; assay: cells; format: cell-based
# [13] = test system: SNB-19; assay: cells; format: cell-based
# [14] = test system: LOX IMVI; assay: cells; format: cell-based
# [15] = test system: OVCAR-3; assay: cells; format: cell-based
# [16] = test system: OVCAR-8; assay: cells; format: cell-based
# [17] = test system: A498; assay: NCI-60 SRB screen, Renal cancer; format: cell-based, human
# [18] = test system: ACHN; assay: cells; format: cell-based
# [19] = test system: UO-31; assay: cells; format: cell-based
# [20] = test system: DU-145; assay: cells; format: cell-based
# [21] = test system: MCF7; assay: cells; format: cell-based
# [22] = biological target: ERK2 (Rattus norvegicus, UniProt P63086); assay: in vitro radioactive kinase assay, Ets-1 phosphorylation by ERK2; format: biochemical
# ERK2, sequence (P63086 whole entry): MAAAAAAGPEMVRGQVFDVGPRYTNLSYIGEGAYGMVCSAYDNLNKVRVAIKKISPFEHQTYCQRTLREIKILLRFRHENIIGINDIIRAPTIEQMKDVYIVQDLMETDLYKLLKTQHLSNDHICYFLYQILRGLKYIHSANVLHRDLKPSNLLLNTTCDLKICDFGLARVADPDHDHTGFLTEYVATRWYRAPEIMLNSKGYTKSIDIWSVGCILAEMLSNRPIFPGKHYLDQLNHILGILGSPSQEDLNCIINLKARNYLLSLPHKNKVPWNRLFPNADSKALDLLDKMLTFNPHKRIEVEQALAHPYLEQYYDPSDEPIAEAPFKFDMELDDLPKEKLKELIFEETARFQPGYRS
# In short: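 Activated rat ERK2 (2 nM) was tested with His-Ets-1 (1–138) at 28–30 °C in HEPES pH 7.5 buffer with 11 mM MgCl2, BSA and 5% DMSO. Reactions were started with [γ-32P]ATP (10 or 100 μM).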
# [23] = test system: BRAF-mutant A375 melanoma cells; assay: A375 cell viability, MTS assay; format: cell-based; settings: Homo sapiens, A-375, 72 h, read-out: A375 Cell Viability IC50
# In short: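 A375 cells were kept in RPMI with 10% heat-inactivated FBS, Glutamax and penicillin/streptomycin at 37 °C in 5% CO2. 2000 cells per well were treated with a range of test compound doses for 72 h. Viability was read by MTS assay. Run in triplicate.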
# [24] = test system: ERK substrates (p90RSK and ELK) phosphorylation in A375 cells; assay: western blotting of MAPK pathway phosphorylation in A375 cells after EGF; format: cell-based, human
# In short: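 A375 cells (1,000,000 per well) were seeded 24 h, then treated with DMSO or test compound (0.5–25 μM) in serum-free medium for 4 or 12 h. Cells were stimulated with 100 nM EGF for 10–15 min, lysed, and 60 μg lysate was blotted. Probes: phospho-p90RSK (Thr573), RSK, phospho-Elk-1 (Ser383), phospho- and total ERK1/2, phospho-JNK (Thr183/Tyr185). Done twice.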
# [25] = test system: A375 cells; assay: IncuCyte real time proliferation assay; format: cell-based, human; settings: imaged every 1 h for 90 h
# In short: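 Real-time growth: 2000 A375 cells per well adhered for 24 h, then were treated with a range of test compound doses. Phase images were taken on IncuCyte ZOOM (10× objective) every 1 h for 90 h in total. Growth confluence was estimated from the images and plotted.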
# [26] = test system: caspase 3/7 in A375 cells; assay: IncuCyte Caspase 3/7 apoptosis assay; format: cell-based, human; settings: doses of 3.7 and 33.3 μM, after 48 and 72 h
# In short: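 2000 A375 cells per well adhered for 24 h, then received test compound doses plus a constant concentration of IncuCyte Caspase-3/7 reagent. Cells were imaged on IncuCyte ZOOM (10× objective) at set time points, and stained cells were counted. Apoptotic cell number was normalized to percentage area confluence at the final time point.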
# [27] = test system: cleaved PARP in A375 cells; assay: PARP cleavage western blot; format: cell-based, human; settings: 12 h exposure
# In short: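 A375 cells (1,000,000 per well) were seeded 24 h, then exposed to several test compound doses for 12 h before lysis in buffer with protease/phosphatase inhibitors. Protein was measured by Bradford. 60 μg lysate was run on 10% SDS-PAGE and blotted to PVDF. Blots were probed for PARP and cleaved PARP, with vinculin as loading control. Done twice.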
smiles,measurement,setting,value
"O=C1c2ccccc2C(=O)c2c1oc1c2c(=O)[nH]c2ccc(Cl)cc21 [3b, 2-Chloronaphtho[2′,3′:4,5]furo[3,2-c]quinoline-6,7,12(5H)-trione]",GI50,"[1]; Homo sapiens, RPMI-8226",390 nM
same,CC50,"[1]; Homo sapiens, RPMI-8226, read-out: LC50",> 100000 nM
same,Growth percent (G%),"[1]; RPMI-8226, 10^−5 M, 48 h",4.83%
same,TGI,"[1]; RPMI-8226, five-dose",2630 nM
same,Growth percent (G%),"[2]; 10^−5 M, 48 h",33.72%
same,GI50,[2]; Homo sapiens,500 nM
same,CC50,"[2]; Homo sapiens, read-out: LC50",> 100000 nM
same,TGI,[2]; five-dose,3980 nM
same,Growth percent (G%),"[3]; A549/ATCC, 10^−5 M, 48 h",−0.05%
same,TGI,"[3]; A549/ATCC, five-dose",2880 nM
same,GI50,"[3]; Homo sapiens, A549",1020 nM
same,CC50,"[3]; Homo sapiens, A549, read-out: LC50",8320 nM
same,Growth percent (G%),"[4]; 10^−5 M, 48 h",15.17%
same,GI50,[4]; Homo sapiens,250 nM
same,CC50,"[4]; Homo sapiens, read-out: LC50",26300 nM
same,TGI,[4]; five-dose,2450 nM
same,Growth percent (G%),"[5]; HOP-92, 10^−5 M, 48 h",−37.24%
same,TGI,"[5]; HOP-92, five-dose",390 nM
same,GI50,"[5]; Homo sapiens, HOP-92",150 nM
same,CC50,"[5]; Homo sapiens, HOP-92, read-out: LC50",1000 nM
same,GI50,"[6]; Homo sapiens, NCI-H226",140 nM
same,CC50,"[6]; Homo sapiens, NCI-H226, read-out: LC50",870 nM
same,Growth percent (G%),"[6]; NCI-H226, 10^−5 M, 48 h",−28.80%
same,TGI,"[6]; NCI-H226, five-dose",350 nM
same,Growth percent (G%),"[7]; 10^−5 M, 48 h",13.98%
same,GI50,[7]; Homo sapiens,320 nM
same,CC50,"[7]; Homo sapiens, read-out: LC50",7240 nM
same,TGI,[7]; five-dose,1450 nM
same,GI50,"[8]; Homo sapiens, NCI-H522",320 nM
same,CC50,"[8]; Homo sapiens, NCI-H522, read-out: LC50",8130 nM
same,Growth percent (G%),"[8]; NCI-H522, 10^−5 M, 48 h",−16.76%
same,TGI,"[8]; NCI-H522, five-dose",1380 nM
same,GI50,"[9]; Homo sapiens, SW-620",330 nM
same,CC50,"[9]; Homo sapiens, SW-620, read-out: LC50",7590 nM
same,Growth percent (G%),"[9]; SW-620, 10^−5 M, 48 h",−53.04%
same,TGI,"[9]; SW-620, five-dose",1000 nM
same,GI50,"[10]; Homo sapiens, SF-268",460 nM
same,CC50,"[10]; Homo sapiens, SF-268, read-out: LC50",49000 nM
same,Growth percent (G%),"[10]; SF-268, 10^−5 M, 48 h",−31.69%
same,TGI,"[10]; SF-268, five-dose",3980 nM
same,GI50,"[11]; Homo sapiens, SF-295",630 nM
same,CC50,"[11]; Homo sapiens, SF-295, read-out: LC50",6610 nM
same,Growth percent (G%),"[11]; SF-295, 10^−5 M, 48 h",−1.34%
same,TGI,"[11]; SF-295, five-dose",2290 nM
same,GI50,"[12]; Homo sapiens, SF-539",230 nM
same,CC50,"[12]; Homo sapiens, SF-539, read-out: LC50",2090 nM
same,Growth percent (G%),"[12]; SF-539, 10^−5 M, 48 h",−27.99%
same,TGI,"[12]; SF-539, five-dose",560 nM
same,GI50,"[13]; Homo sapiens, SNB-19",310 nM
same,CC50,"[13]; Homo sapiens, SNB-19, read-out: LC50",6170 nM
same,Growth percent (G%),"[13]; SNB-19, 10^−5 M, 48 h",7.11%
same,TGI,"[13]; SNB-19, five-dose",1100 nM
same,Growth percent (G%),"[14]; 10^−5 M, 48 h",11.13%
same,GI50,[14]; Homo sapiens,320 nM
same,CC50,"[14]; Homo sapiens, read-out: LC50",3980 nM
same,TGI,[14]; five-dose,1320 nM
same,GI50,"[15]; Homo sapiens, OVCAR-3",240 nM
same,CC50,"[15]; Homo sapiens, OVCAR-3, read-out: LC50",1820 nM
same,Growth percent (G%),"[15]; OVCAR-3, 10^−5 M, 48 h",−68.37%
same,TGI,"[15]; OVCAR-3, five-dose",560 nM
same,GI50,"[16]; Homo sapiens, OVCAR-8",390 nM
same,CC50,"[16]; Homo sapiens, OVCAR-8, read-out: LC50",30200 nM
same,Growth percent (G%),"[16]; OVCAR-8, 10^−5 M, 48 h",−27.45%
same,TGI,"[16]; OVCAR-8, five-dose",2290 nM
same,Growth percent (G%),"[17]; A498, 10^−5 M, 48 h",80.44%
same,TGI,"[17]; A498, five-dose",950 nM
same,GI50,"[17]; Homo sapiens, A498",210 nM
same,CC50,"[17]; Homo sapiens, A498, read-out: LC50",3550 nM
same,Growth percent (G%),"[18]; 10^−5 M, 48 h",−14.18%
same,GI50,[18]; Homo sapiens,200 nM
same,CC50,"[18]; Homo sapiens, read-out: LC50",2630 nM
same,TGI,[18]; five-dose,580 nM
same,GI50,"[19]; Homo sapiens, UO-31",190 nM
same,CC50,"[19]; Homo sapiens, UO-31, read-out: LC50",2510 nM
same,Growth percent (G%),"[19]; UO-31, 10^−5 M, 48 h",−54.91%
same,TGI,"[19]; UO-31, five-dose",600 nM
same,Growth percent (G%),"[20]; DU-145, 10^−5 M, 48 h",−45.39%
same,TGI,"[20]; DU-145, five-dose",780 nM
same,GI50,"[20]; Homo sapiens, DU-145",280 nM
same,CC50,"[20]; Homo sapiens, DU-145, read-out: LC50",12300 nM
same,GI50,"[21]; Homo sapiens, MCF7",230 nM
same,CC50,"[21]; Homo sapiens, MCF7, read-out: LC50",18600 nM
same,Growth percent (G%),"[21]; MCF7, 10^−5 M, 48 h",0.70%
same,TGI,"[21]; MCF7, five-dose",1050 nM
same,effect of excess Ets-1 (100 μM) on inhibition of ERK2,"[22]; 5 μM inhibitor, 100 μM vs 10 μM Ets-1, 100 μM ATP",did not rescue
same,IC50,"[22]; ERK2 IC50, 10 μM ATP",200 ± 10 nM
same,IC50,"[22]; ERK2 IC50, 100 μM ATP, 10 μM Ets-1",600 ± 100 nM
same,IC50,"[22]; ERK2 IC50 at 100 μM ATP /10mM Ets-1, Table 4, 100 μM ATP /10mM Ets-1",600 ± 100 nM
same,IC50,[23],3700 ± 600 nM
same,"phosphorylation of ERK substrates (p90RSK and ELK), in words","[24]; A375, 0.5–25 μM, EGF stimulation",dose-dependent inhibition
same,concentration enough to inhibit ELK phosphorylation,"[24]; A375, 12 h, then EGF 100 nM",10 µM
same,concentration enough to inhibit p-90RSK phosphorylation,"[24]; A375, 12 h, then EGF 100 nM",25 µM
same,effect on ERK or MKK½ phosphorylation or the JNK pathway,"[24]; A375, EGF stimulation",no effect
same,"A375 real time proliferation (growth confluence), in words",[25],dose-dependent inhibition
same,caspase 3/7 activity in A375,[26],activation of caspase 3/7
same,level of cleaved PARP in A375,[27],elevated level
